{"source": "ChEMBL document CHEMBL1145009", "about": "(J Med Chem, 2003)", "key": {"[1]": {"molecular_target": "T1, Gonadotropin-releasing hormone receptor (Homo sapiens, UniProt P30968)", "T1 sequence (P30968 whole entry)": "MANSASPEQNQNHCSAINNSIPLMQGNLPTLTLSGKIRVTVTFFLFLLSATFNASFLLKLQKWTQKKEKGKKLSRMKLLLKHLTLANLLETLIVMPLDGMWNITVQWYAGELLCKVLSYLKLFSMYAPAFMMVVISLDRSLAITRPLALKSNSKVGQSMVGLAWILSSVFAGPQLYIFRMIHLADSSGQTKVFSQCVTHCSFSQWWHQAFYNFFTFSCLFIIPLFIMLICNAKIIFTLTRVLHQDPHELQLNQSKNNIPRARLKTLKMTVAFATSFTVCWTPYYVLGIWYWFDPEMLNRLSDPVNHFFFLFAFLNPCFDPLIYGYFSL", "test": "Antagonist concentration required to inhibit specific binding of [125I]leuprorelin to human luteinizing releasing hormone receptor in cloned chinese hamster ovary (CHO) cells.", "assay_type": "cell-based"}, "[2]": {"test": "Tested for oral absorption in Cynomolgus Monkey at the dose of 10 mg/kg, activity expressed as Cmax", "assay_type": "ADME, organism-based, Macaca fascicularis", "design": "dose 10 mg/kg, route oral", "details": "in vivo", "procedure,_shortened": "(§1)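 Single oral dose of 10 mg/kg as suspension in 0.5% methylcellulose to female cynomolgus monkeys (4–8 years, n = 3). Forearm-vein heparin plasma taken at 1, 3 and 6 h, deproteinized with 5% acetonitrile/0.05% TFA, compound measured by reverse-phase HPLC with UV detection at 320 nm.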"}, "Cynomolgus monkey": {"test_system": "Cynomolgus monkey", "test": "(§2) Tested for oral absorption in Cynomolgus Monkey at the dose of 10 mg/kg, activity expressed as area under curve (AUC)", "assay_type": "ADME, organism-based, Macaca fascicularis", "design": "dose 10 mg/kg, route oral", "details": "in vivo", "procedure,_shortened": "as §1"}, "[3]": {"test": "Tested for oral absorption in Cynomolgus Monkey at the dose of 10 mg/kg, activity expressed as Tmax (time required for Cmax)", "assay_type": "ADME, organism-based, Macaca fascicularis", "design": "dose 10 mg/kg, route oral", "details": "in vivo", "procedure,_shortened": "as §1"}, "[4]": {"test": "as §2", "assay_type": "ADME, organism-based, Macaca fascicularis", "design": "dose 10 mg/kg, route oral", "details": "in vivo", "procedure,_shortened": "as §1"}, "[5]": {"test": "Tested for plasma LH concentration in Castarted male Cynomolgus monkeys for oral administration at the dose of 10 mg/kg after 4 h", "assay_type": "functional, Cercopithecidae", "procedure,_shortened": "(§3)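 Male cynomolgus monkeys (4–9 years), castrated more than 6 months earlier and chair-restrained, given 10 mg/kg orally (3 mL/kg, n = 3) in 0.5% methylcellulose with 1.2% citric acid; vehicle group n = 3. Femoral-vein heparin plasma taken at 0–48 h; LH measured by mouse testicular cell bioassay. Mean ± SEM, also as % of 0 h value.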"}, "[6]": {"test": "Tested for plasma LH concentration in Castarted male Cynomolgus monkeys for oral administration at the dose of 10 mg/kg after 48 h", "assay_type": "functional, Cercopithecidae", "procedure,_shortened": "as §3"}, "[7]": {"test": "Tested for plasma LH concentration in Castarted male Cynomolgus monkeys for oral administration at the dose of 10 mg/kg after 8 h", "assay_type": "functional, Cercopithecidae", "procedure,_shortened": "as §3"}, "[8]": {"test": "Tested for plasma LH concentration in Castarted male Cynomolgus monkeys for oral administration at the dose of 30 mg/kg after 0 h", "assay_type": "functional, Cercopithecidae", "procedure,_shortened": "(§4)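 Castrated (more than 6 months) male cynomolgus monkeys aged 4–9 years, chair-restrained, dosed orally at 30 mg/kg (3 mL/kg, n = 3) as suspension in 0.5% methylcellulose/1.2% citric acid; vehicle controls n = 3. Plasma LH from femoral-vein samples through 48 h, assayed by bioassay with mouse testicular cells; mean ± SEM and % of pretreatment.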"}, "[9]": {"test": "Tested for plasma LH concentration in Castarted male Cynomolgus monkeys for oral administration at the dose of 30 mg/kg after 2 h", "assay_type": "functional, Cercopithecidae", "procedure,_shortened": "as §4"}, "[10]": {"test": "Tested for plasma LH concentration in Castarted male Cynomolgus monkeys for oral administration at the dose of 30 mg/kg after 24 h", "assay_type": "functional, Cercopithecidae", "procedure,_shortened": "as §4"}, "[11]": {"test": "Tested for plasma LH concentration in Castarted male Cynomolgus monkeys for oral administration at the dose of 30 mg/kg after 4 h", "assay_type": "functional, Cercopithecidae", "procedure,_shortened": "as §4"}, "[12]": {"test": "Tested for plasma LH concentration in Castarted male Cynomolgus monkeys for oral administration at the dose of 30 mg/kg after 48 h", "assay_type": "functional, Cercopithecidae", "procedure,_shortened": "as §4"}, "[13]": {"test": "Tested for plasma LH concentration in Castarted male Cynomolgus monkeys for oral administration at the dose of 30 mg/kg after 8 h", "assay_type": "functional, Cercopithecidae", "procedure,_shortened": "as §4"}, "[14]": {"test": "Tested for plasma LH concentration in Castarted male Cynomolgus monkeys for oral administration at the dose of 10 mg/kg after 0 h", "assay_type": "functional, Cercopithecidae", "procedure,_shortened": "as §3"}, "[15]": {"test": "Tested for plasma LH concentration in Castarted male Cynomolgus monkeys for oral administration at the dose of 10 mg/kg after 2 h", "assay_type": "functional, Cercopithecidae", "procedure,_shortened": "as §3"}, "[16]": {"test": "Tested for plasma LH concentration in Castarted male Cynomolgus monkeys for oral administration at the dose of 10 mg/kg after 24 h", "assay_type": "functional, Cercopithecidae", "procedure,_shortened": "as §3"}}, "note": "pIC50: −log10 of the molar value.", "data": [{"smiles": "CCC(=O)Nc1ccc(-c2sc3c(c2CN(C)Cc2ccccc2)c(=O)n(-c2cccc(OC)c2)c(=O)n3Cc2c(F)cccc2F)cc1", "values": [{"measurement": "pIC50", "setting": "[1]", "value": 9.70}]}, {"smiles": "CNC(=O)Nc1ccc(-c2sc3c(c2CN(C)Cc2ccccc2)c(=O)n(-c2ccccc2)c(=O)n3Cc2c(F)cccc2F)cc1", "values": [{"measurement": "pIC50", "setting": "[1]", "value": 10.00}]}, {"smiles": "CCC(=O)Nc1ccc(-c2sc3c(c2CN(C)Cc2ccccc2)c(=O)n(-c2ccccc2)c(=O)n3Cc2c(F)cccc2F)cc1", "values": [{"measurement": "Cmax", "setting": "[2]", "value": 630, "unit": "nM"}, {"measurement": "AUC", "setting": "Cynomolgus monkey", "value": 2.5, "unit": "µM·h"}, {"measurement": "Tmax", "setting": "[3]", "value": 3, "unit": "h"}]}, {"smiles": "CCC(=O)N(C)c1ccc(-c2sc3c(c2CN(C)Cc2ccccc2)c(=O)n(-c2cccc(OC)c2)c(=O)n3Cc2c(F)cccc2F)cc1", "values": [{"measurement": "pIC50", "setting": "[1]", "value": 7.70}]}, {"smiles": "CCONC(=O)Nc1ccc(-c2sc3c(c2CN(C)Cc2ccccc2)c(=O)n(-c2ccccc2)c(=O)n3Cc2c(F)cccc2F)cc1", "values": [{"measurement": "pIC50", "setting": "[1]", "value": 9.70}]}, {"smiles": "COc1ccc(-c2sc3c(c2CN(C)Cc2ccccc2)c(=O)n(-c2ccccc2)c(=O)n3Cc2c(F)cccc2F)cc1", "values": [{"measurement": "pIC50", "setting": "[1]", "value": 7.30}]}, {"smiles": "COc1ccc(-c2sc3c(c2CN(C)Cc2ccccc2)c(=O)n(CC(C)C)c(=O)n3Cc2c(F)cccc2F)cc1", "values": [{"measurement": "pIC50", "setting": "[1]", "value": 6.40}]}, {"smiles": "COc1ccc(-c2sc3c(c2CN(C)Cc2ccccc2)c(=O)n(Cc2ccccc2)c(=O)n3Cc2c(F)cccc2F)cc1", "values": [{"measurement": "pIC50", "setting": "[1]", "value": 6.40}]}, {"smiles": "CC(C)ONC(=O)Nc1ccc(-c2sc3c(c2CN(C)Cc2ccccc2)c(=O)n(-c2ccccc2)c(=O)n3Cc2c(F)cccc2F)cc1", "values": [{"measurement": "pIC50", "setting": "[1]", "value": 9.22}]}, {"smiles": "CN(Cc1ccccc1)Cc1c(-c2ccc(NC(=O)NO)cc2)sc2c1c(=O)n(-c1ccccc1)c(=O)n2Cc1c(F)cccc1F", "values": [{"measurement": "pIC50", "setting": "[1]", "value": 9.40}]}, {"smiles": "COc1ccc(-c2sc3c(c2CN(C)Cc2ccccc2)c(=O)n(-c2ccccc2Cl)c(=O)n3Cc2c(F)cccc2F)cc1", "values": [{"measurement": "pIC50", "setting": "[1]", "value": 7.10}]}, {"smiles": "COc1ccc(-c2sc3c(c2CN(C)Cc2ccccc2)c(=O)n(-c2ccc(Cl)cc2)c(=O)n3Cc2c(F)cccc2F)cc1", "values": [{"measurement": "pIC50", "setting": "[1]", "value": 6.70}]}, {"smiles": "COc1ccc(-c2sc3c(c2CN(C)Cc2ccccc2)c(=O)n(-c2cccc(Cl)c2)c(=O)n3Cc2c(F)cccc2F)cc1", "values": [{"measurement": "pIC50", "setting": "[1]", "value": 6.70}]}, {"smiles": "COc1cccc(-n2c(=O)c3c(CN(C)Cc4ccccc4)c(-c4ccc([N+](=O)[O-])cc4)sc3n(Cc3c(F)cccc3F)c2=O)c1", "values": [{"measurement": "pIC50", "setting": "[1]", "value": 7.70}]}, {"smiles": "CC(C)NC(=O)Nc1ccc(-c2sc3c(c2CN(C)Cc2ccccc2)c(=O)n(-c2ccccc2)c(=O)n3Cc2c(F)cccc2F)cc1", "values": [{"measurement": "pIC50", "setting": "[1]", "value": 9.70}]}, {"smiles": "COc1cccc(-n2c(=O)c3c(CN(C)Cc4ccccc4)c(-c4ccc(N)cc4)sc3n(Cc3c(F)cccc3F)c2=O)c1", "values": [{"measurement": "pIC50", "setting": "[1]", "value": 9.00}]}, {"smiles": "CN(Cc1ccccc1)Cc1c(-c2ccc(NC(=O)c3ccccc3)cc2)sc2c1c(=O)n(-c1ccccc1)c(=O)n2Cc1c(F)cccc1F", "values": [{"measurement": "pIC50", "setting": "[1]", "value": 9.00}]}, {"smiles": "CC(C)C(=O)Nc1ccc(-c2sc3c(c2CN(C)Cc2ccccc2)c(=O)n(-c2ccccc2)c(=O)n3Cc2c(F)cccc2F)cc1", "values": [{"measurement": "pIC50", "setting": "[1]", "value": 9.40}]}, {"smiles": "COc1ccc(-c2sc3c(c2CN(C)Cc2ccccc2)c(=O)n(-c2ccc(OC)cc2)c(=O)n3Cc2c(F)cccc2F)cc1", "values": [{"measurement": "pIC50", "setting": "[1]", "value": 7.52}]}, {"smiles": "COc1cccc(-n2c(=O)c3c(CN(C)Cc4ccccc4)c(-c4ccc(NC(=O)C(C)C)cc4)sc3n(Cc3c(F)cccc3F)c2=O)c1", "values": [{"measurement": "pIC50", "setting": "[1]", "value": 9.52}]}, {"smiles": "COc1ccc(-c2sc3c(c2CN(C)Cc2ccccc2)c(=O)n(-c2ccccc2OC)c(=O)n3Cc2c(F)cccc2F)cc1", "values": [{"measurement": "pIC50", "setting": "[1]", "value": 6.70}]}, {"smiles": "COc1ccc(-c2sc3c(c2CN(C)Cc2ccccc2)c(=O)n(-c2cccc(OC)c2)c(=O)n3Cc2c(F)cccc2F)cc1", "values": [{"measurement": "pIC50", "setting": "[1]", "value": 7.70}]}, {"smiles": "CCNC(=O)Nc1ccc(-c2sc3c(c2CN(C)Cc2ccccc2)c(=O)n(-c2ccccc2)c(=O)n3Cc2c(F)cccc2F)cc1", "values": [{"measurement": "Cmax", "setting": "[2]", "value": 63, "unit": "nM"}, {"measurement": "AUC", "setting": "[4]", "value": 0.27, "unit": "µM·h"}, {"measurement": "Tmax", "setting": "[3]", "value": 3, "unit": "h"}]}, {"smiles": "COc1ccc(-c2sc3c(c2CN(C)Cc2ccccc2)c(=O)n(C2CCCCC2)c(=O)n3Cc2c(F)cccc2F)cc1", "values": [{"measurement": "pIC50", "setting": "[1]", "value": 6.15}]}, {"smiles": "CONC(=O)Nc1ccc(-c2sc3c(c2CN(C)Cc2ccccc2)c(=O)n(-c2ccccc2)c(=O)n3Cc2c(F)cccc2F)cc1", "note": "[SUFUGOLIX]", "values": [{"measurement": "Cmax", "setting": "[2]", "value": 210, "unit": "nM"}, {"measurement": "AUC", "setting": "[4]", "value": 0.85, "unit": "µM·h"}, {"measurement": "Tmax", "setting": "[3]", "value": 6, "unit": "h"}, {"measurement": "LH concentration", "setting": "[5]", "value": 0.37, "unit": "mU ml-1"}, {"measurement": "LH concentration", "setting": "[6]", "value": 0.76, "unit": "mU ml-1"}, {"measurement": "LH concentration", "setting": "[7]", "value": 0.19, "unit": "mU ml-1"}, {"measurement": "LH concentration", "setting": "[8]", "value": 0.91, "unit": "mU ml-1"}, {"measurement": "LH concentration", "setting": "[9]", "value": 0.55, "unit": "mU ml-1"}, {"measurement": "LH concentration", "setting": "[10]", "value": 0.1, "unit": "mU ml-1"}, {"measurement": "LH concentration", "setting": "[11]", "value": 0.25, "unit": "mU ml-1"}, {"measurement": "LH concentration", "setting": "[12]", "value": 0.71, "unit": "mU ml-1"}, {"measurement": "LH concentration", "setting": "[13]", "value": 0.13, "unit": "mU ml-1"}, {"measurement": "LH concentration", "setting": "[14]", "value": 1.01, "unit": "mU ml-1"}, {"measurement": "LH concentration", "setting": "[15]", "value": 0.74, "unit": "mU ml-1"}, {"measurement": "LH concentration", "setting": "[16]", "value": 0.18, "unit": "mU ml-1"}]}]}
